# Measurements of several laboratories.
# Lines come from different studies, so protocols differ.
# Target: Casein kinase I isoform gamma-1 (CSNK1G1, Homo sapiens, UniProt Q9HCP0)
SMILES,read-out,mode,technique,concentration,measurement,value
O=C1Nc2ccc(Cl)cc2C1=Cc1cc(Cl)c(O)c(Cl)c1,cell-free assay,,,0.5 µM,remaining signal,89%
C[C@H](c1cccc(C#N)c1)n1cc(Cl)cc(C(N)=O)c1=N,cell-free assay,,competition with immobilised ligand,1 µM,remaining binding,96%
CC(C)(C)c1nc2c(s1)c1nc(N)ncc1c1ccc(NS(=O)(=O)c3c(F)cccc3F)c(F)c12,enzyme activity,inhibitor,radiometric,1 µM,remaining activity,63%
CS(=O)(=O)N1CCCC(NC(=O)[C@H](CCC2CCCCC2)NC(=O)c2ccc(CNC(=O)c3cnc4ccccn34)cc2)C1 (some centres unmarked),cell-free assay,,competition with immobilised ligand,0.1 µM,remaining binding,100%
COc1cc(Cl)c(C(=O)N[C@@H](CN[C@H]2CC[C@@H](N)CC2)Cc2ccc(C#N)cc2)cc1-c1ccc(CN[C@H](C)c2ccc(C)cc2)o1,enzyme activity,inhibitor,,1 µM,remaining activity,87%
c1cnn2ncc(-c3ccnc(N4CCC45COC5)n3)c2c1,binding,,,1 µM,remaining binding,84%
CNC(=O)c1cc(Oc2ccc(NC(=O)Nc3ccc(Cl)c(C(F)(F)F)c3)cc2)ccn1,enzyme activity,inhibitor,,0.3 µM,inhibition,-16%
COc1cc2ncnc(Nc3ccc(F)c(Cl)c3)c2cc1OCCCN1CCOCC1,cell-free assay,,,0.5 µM,remaining signal,99.5%
O=C(Nc1cnn(-c2csc(C(=O)NC3COC3)c2)c1)Nc1ccccc1Cl,enzyme activity,inhibitor,,5 µM,remaining activity,99%
CCc1ccccc1C(=O)Nc1n[nH]c2c(C)c(F)c(C3C(C#N)=C(C)N(C)C(C)=C3C#N)cc12,cell-free assay,,competition with immobilised ligand,1 µM,remaining binding,95%
Cc1cc(NC(=O)c2cccc3cc(-c4cccc5[nH]nc(N)c45)ccc23)ccc1F,enzyme activity,inhibitor,,0.1 µM,activity vs control,90%
CC(C)(O)[C@H]1CC[C@H](Nc2ccc3ncc(-c4cccc(C(F)(F)F)c4)n3n2)CC1,enzyme activity,inhibitor,,1 µM,remaining activity,93%
Cn1nc(C(F)(F)F)cc1-c1cnc(N2CCc3cc(S(=O)(=O)Nc4c(F)cc(Cl)cc4F)cc(N4CCCC4=O)c32)nc1,cell-free assay,,competition with immobilised ligand,1 µM,remaining binding,100%
Cc1ccc(Nc2nccc(N(C)c3ccc4c(C)n(C)nc4c3)n2)cc1S(N)(=O)=O,enzyme activity,inhibitor,,10 µM,inhibition,-8%
COc1cc2ncnc(Nc3ccc(Oc4ccccc4)c(C)c3C)c2cc1OC,enzyme activity,inhibitor,,1 µM,inhibition,0%
COc1ccc2cc(OCC3(C(=O)O)CN(C(=O)c4ccc(F)cc4)C3)ccc2c1,cell-free assay,,competition with immobilised ligand,1 µM,remaining binding,94%
C=CC(=O)Nc1cc(Nc2nccc(Nc3cc(Cl)c(F)cc3C(C)(C)O)n2)c(OC)cc1N1CC[C@@H](N(C)C)C1,enzyme activity,inhibitor,,1 µM,inhibition,15%
CN1CC(Oc2cnc(C#N)cc2-c2ccn3nc(NC(=O)C4CC4)cc3c2)C1,enzyme activity,inhibitor,,1 µM,inhibition,-3%
CC(C)(O)c1cncc(-c2nc3ccc(F)cc3n2C2CC2)c1,cell-free assay,,competition with immobilised ligand,1 µM,remaining binding,100%
N#CCCc1ccc2c(c1)-c1[nH]c3ccc([N+](=O)[O-])cc3c1CC(=O)N2,cell-free assay,,,0.5 µM,remaining signal,81.6%
